For data set [1], the system named is Human immunodeficiency virus 1. Kind of data set: Anti-HIV activity in H9 lymphocytes. It counts as functional, organism-based.
A short description of data set [2]: Therapeutic index value of the cpmpound against CEM-SS cells. It counts as cell-based. The following applies: human, read-out: Therapeutic index. In a few lines:
(§1)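 Run at NCI in the CEM-SS T4 lymphocyte line. The agent was dissolved in DMSO, diluted 1:100 in medium, then serially diluted in half-log10 steps, giving a 1:200 final compound dilution. Cells were added, followed shortly by HIV-1, and incubated for 6 days at 37 °C in 5% CO2. Viable cells were read by XTT formazan spectrophotometry, with microscopic confirmation. Drug-treated infected wells were compared against drug-treated uninfected (toxicity) wells and untreated controls.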

The subject of data set [3] is Human immunodeficiency virus 1. Put plainly: Antiviral activity against HIV-1 in H9 lymphocytes. Type of data set: functional, organism-based.
A short description of data set [4]: Therapeutic index in H9 lymphocytes. Type of data set: cell-based. The following applies: human, read-out: Therapeutic index.
Data set [5] relates to CEM-SS. Kind of data set: The compound was tested for anti HIV activity in CEM-SS cell lines. It counts as functional, cell-based. To be noted: Homo sapiens. An outline of the steps: as §1
Data set [6] has as its system CEM-SS. Kind of data set: The compound was tested for anti HIV activity in CEM-SS cell lines; Inactive. Type of data set: functional, cell-based, Homo sapiens. An outline of the steps: as §1
Data set [7] can be described thus: Therapeutic index value of the cpmpound against CEM-SS cells; Inactive. It counts as cell-based. To be noted: human. An outline of the steps:
as §1

The subject of the next data set is H9. Kind of data set: The compound was tested for anti HIV activity in H9 lymphocytes; No suppression. Type of data set: functional, cell-based, Homo sapiens.
Data set [8] can be described thus: Therapeutic index value against H9 lymphocytes; No suppression. Type of data set: cell-based. The following applies: human.

The structures appear in SMILES notation. pEC50, pIC50: −log10 of the molar value.

By pIC50 is commonly meant the negative decadic logarithm of the IC50, by convention in mol/L. Read a high pIC50 as a low IC50. The term pEC50 denotes −log10 of the EC50, conventionally taken in molar units. Read a high pEC50 as a low EC50.

For the molecule `CC1(C)Oc2ccc3ccc(=O)oc3c2[C@@H](OC(=O)C23CCC(C)(C(=O)O2)C3(C)C)[C@H]1OC(=O)C12CCC(C)(C(=O)O1)C2(C)C` (stereo partly drawn), the pIC50 in data set [1] (Human immunodeficiency virus 1) is 4.46; in the data set on CEM-SS [5], 4.59. Also, the selectivity ratio in data set [2] came to 100; in [4], 137000. Further, the pEC50 in [3] is 9.59; in the data set on CEM-SS [5], 6.59.

Consider `Cc1cc2ccc3c(c2oc1=O)[C@@H](OC(=O)C12CCC(C)(C(=O)O1)C2(C)C)[C@@H](OC(=O)C12CCC(C)(C(=O)O1)C2(C)C)C(C)(C)O3` (stereo partly drawn), for which the pIC50 is < 3.95 in data set [1] (Human immunodeficiency virus 1) and < 4.90 in the data set on CEM-SS [5]. Moreover, the selectivity ratio in data set [2] was > 58.7; in [4] it was > 2.15e+06. Besides, the values for the pEC50 (in data set [3]; with CEM-SS [5]) were 10.28 and 6.67, respectively.

`Cc1cc2ccc(=O)oc2c2c1OC(C)(C)[C@H](OC(=O)C13CCC(C)(C(=O)O1)C3(C)C)[C@@H]2OC(=O)C12CCC(C)(C(=O)O1)C2(C)C` (stereo partly drawn): the pIC50 in data set [1] (Human immunodeficiency virus 1) is 4.48; in the data set with CEM-SS [5] it was < 3.70. Also, the selectivity ratio in data set [2] was > 532; in data set [4], 218. Also, the pEC50 was 6.82 in data set [3] and 6.42 in the data set on CEM-SS [5].

For `Cc1cc2c(c3oc(=O)ccc13)[C@@H](OC(=O)C13CCC(C)(C(=O)O1)C3(C)C)[C@@H](OC(=O)C13CCC(C)(C(=O)O1)C3(C)C)C(C)(C)O2` (stereo partly drawn), the figures for the pIC50 (in [1] (Human immunodeficiency virus 1); in the data set with CEM-SS [5]) were < 4.02 and < 3.70, respectively. The selectivity ratio was > 3150 in data set [2] and > 3.97e+08 in data set [4]. In addition, the values for the pEC50 (in data set [3]; with CEM-SS [5]) were 12.62 and 7.20, respectively.

On to `COc1cc2c(c3oc(=O)ccc13)[C@@H](OC(=O)C13CCC(C)(C(=O)O1)C3(C)C)[C@@H](OC(=O)C13CCC(C)(C(=O)O1)C3(C)C)C(C)(C)O2` (stereo partly drawn), for which the pIC50 in data set [1] (Human immunodeficiency virus 1) is < 3.82; in the data set on CEM-SS [5], < 3.70. Moreover, the results for the selectivity ratio in [2] and in data set [4] were > 1560 and > 797000, respectively. The pEC50 in data set [3] is 9.72; in the data set with CEM-SS [5] it was 6.89.

On to `COc1cc(=O)oc2c3c(ccc12)OC(C)(C)[C@H](OC(=O)C12CCC(C)(C(=O)O1)C2(C)C)[C@@H]3OC(=O)C12CCC(C)(C(=O)O1)C2(C)C` (stereo partly drawn), for which the results for the pIC50 (in [1] (Human immunodeficiency virus 1); in the data set on CEM-SS [5]) were < 3.82 and < 3.70, respectively. Also, the selectivity ratio was > 1600 in data set [2] and > 51200 in data set [4]. Besides, the pEC50 was 8.52 in [3] and 6.90 in the data set on CEM-SS [5].

In the case of `COc1cc2ccc(=O)oc2c2c1OC(C)(C)[C@H](OC(=O)C13CCC(C)(C(=O)O1)C3(C)C)[C@@H]2OC(=O)C12CCC(C)(C(=O)O1)C2(C)C` (stereo partly drawn), the negative-log IC50 (pIC50) was < 3.82 in data set [1] (Human immunodeficiency virus 1) and < 3.70 in the data set on CEM-SS [5]. This molecule showed a pEC50 in data set [3] of 4.80. Moreover, the EC50 result in the data set with CEM-SS [6] was “Not Active”. In addition, the Therapeutic index entry in data set [7] was “Not Active”. For the same molecule, in data set [4], the selectivity ratio is > 9.68.

On to `CC(=O)O[C@@H]1[C@H](OC(=O)C23CCC(C)(C(=O)O2)C3(C)C)c2c(ccc3c(C)cc(=O)oc23)OC1(C)C` (stereo partly drawn), for which, in data set [1] (Human immunodeficiency virus 1), the pIC50 is 3.91. In [3], this molecule showed a pEC50 of 7.26. Further, the selectivity ratio in data set [4] came out at 2230.

For `CCCc1cc(=O)oc2c3c(ccc12)OC(C)(C)[C@H](OC(=O)C12CCC(C)(C(=O)O1)C2(C)C)[C@@H]3OC(=O)C12CCC(C)(C(=O)O1)C2(C)C` (stereo partly drawn), the pIC50 in data set [1] (Human immunodeficiency virus 1) is < 3.82; with CEM-SS [5], < 3.70. Besides, the selectivity ratio is > 262 in data set [2] and > 8630 in data set [4]. Moreover, the pEC50 in data set [3] was 7.76; in the data set on CEM-SS [5] it was 6.12.

In turn, `Cc1cc(=O)oc2c3c(ccc12)OC(C)(C)[C@H](OC(=O)Nc1cccc2ccccc12)[C@@H]3OC(=O)Nc1cccc2ccccc12` showed a pIC50 in [1] (Human immunodeficiency virus 1) of 4.01. Further, in the data set with H9, the EC50 entry was “Not Active”. Also, the Therapeutic index result in data set [8] is “Not Active”.

On to `CC(C)c1cc(=O)oc2c3c(ccc12)OC(C)(C)[C@H](OC(=O)C12CCC(C)(C(=O)O1)C2(C)C)[C@@H]3OC(=O)C12CCC(C)(C(=O)O1)C2(C)C` (stereo partly drawn), for which the pIC50 was < 3.82 in data set [1] (Human immunodeficiency virus 1) and < 3.89 with CEM-SS [5]. Besides, the selectivity ratio in data set [2] is > 219; in data set [4], > 4790. The pEC50 is 7.50 in data set [3] and 6.23 in the data set on CEM-SS [5].

Turning to `Cc1cc(=O)oc2c3c(ccc12)OC(C)(C)[C@H](OC(=O)c1cccc(Br)c1)[C@@H]3OC(=O)c1cccc(Br)c1`, in data set [1] (Human immunodeficiency virus 1), the pIC50 is < 4.04. For the same molecule, the EC50 result in the data set on H9 is “Not Active”. Moreover, the Therapeutic index entry in data set [8] was “Not Active”.

For `CC1(C)Oc2ccc3c(-c4ccccc4)cc(=O)oc3c2[C@@H](OC(=O)C23CCC(C)(C(=O)O2)C3(C)C)[C@H]1OC(=O)C12CCC(C)(C(=O)O1)C2(C)C` (stereo partly drawn), in data set [1] (Human immunodeficiency virus 1), the negative-log IC50 (pIC50) was < 3.84. In [3], this molecule showed a pEC50 of 6.92. Further, the selectivity ratio in [4] is > 1190.

In [1] (Human immunodeficiency virus 1), `Cc1cc(=O)oc2c3c(ccc12)OC(C)(C)[C@H](OC(=O)C12CCC(C)(C(=O)O1)C2(C)C)[C@@H]3OC(=O)C12CC3CC(CC(C3)C1)C2` (stereo partly drawn) had a pIC50 of 4.67. Further, in data set [3], the pEC50 was 6.22. Also, the selectivity ratio in data set [4] is 35.5.

Regarding `COc1cc2ccc3c(c2oc1=O)[C@@H](OC(=O)C12CCC(C)(C(=O)O1)C2(C)C)[C@@H](OC(=O)C12CCC(C)(C(=O)O1)C2(C)C)C(C)(C)O3` (stereo partly drawn), the pIC50 in data set [1] (Human immunodeficiency virus 1) is < 3.82; with CEM-SS [5] it was 4.77. Besides, the selectivity ratio in data set [2] was 34; in data set [4] it was > 64300. For the same molecule, the pEC50 was 8.62 in data set [3] and 6.31 in the data set with CEM-SS [5].

With `CC1(C)Oc2ccc3c(C(F)(F)F)cc(=O)oc3c2[C@@H](OC(=O)C23CCC(C)(C(=O)O2)C3(C)C)[C@H]1OC(=O)C12CCC(C)(C(=O)O1)C2(C)C` (stereo partly drawn), the pIC50 in data set [1] (Human immunodeficiency virus 1) is < 3.84. This molecule showed a pEC50 in [3] of 5.74. The selectivity ratio in data set [4] was > 80.1.

For `CC(=O)O[C@@H]1[C@H](OC(=O)C23CC4CC(CC(C4)C2)C3)c2c(ccc3c(C)cc(=O)oc23)OC1(C)C`, the pIC50 in data set [1] (Human immunodeficiency virus 1) was 4.72. Moreover, the pEC50 in [3] is 5.94. Further, the selectivity ratio in [4] stood at 16.7.

For the molecule `Cc1cc(=O)oc2c3c(ccc12)OC(C)(C)[C@H](OC(=O)CC(C)C)[C@@H]3OC(=O)CC(C)C`, the pIC50 in data set [1] (Human immunodeficiency virus 1) is 4.38. In addition, the EC50 entry in the data set with H9 was “Not Active”. In data set [8], the Therapeutic index entry was “Not Active”.

The molecule `CC(=O)O[C@@H]1c2c(ccc3c(C)cc(=O)oc23)OC(C)(C)[C@@H]1OC(C)=O` showed a pIC50 in data set [1] (Human immunodeficiency virus 1) of 3.77. In [3], this molecule gave a pEC50 of 4.08. In addition, the selectivity ratio in [4] was 2.06.

In the case of `Cc1cc(=O)oc2c3c(ccc12)OC(C)(C)[C@H](O)[C@@H]3OC(=O)C12CCC(C)(C(=O)O1)C2(C)C` (stereo partly drawn), in [1] (Human immunodeficiency virus 1), the pIC50 was < 3.66.

For the molecule `Cc1cc(=O)oc2c3c(ccc12)OC(C)(C)[C@H](O)[C@@H]3OC(=O)C12CC3CC(CC(C3)C1)C2`, in data set [1] (Human immunodeficiency virus 1), the pIC50 was 4.36. In addition, in the data set on H9, the EC50 result is recorded as “Not Active”. In [8], the Therapeutic index entry was “Not Active”.

Turning to `Cc1cc(=O)oc2c3c(ccc12)OC(C)(C)[C@H](OC(=O)C12CCC(C)(C(=O)O1)C2(C)C)[C@@H]3OC(=O)C12CCC(C)(C(=O)O1)C2(C)C` (stereo in doubt; 8), in [1] (Human immunodeficiency virus 1), the pIC50 was < 3.90. In data set [2], the selectivity ratio was > 3150. In the data set with CEM-SS [5], the pEC50 is 7.20 and the pIC50 was < 3.70.

Take `Cc1cc(=O)oc2c3c(ccc12)OC(C)(C)[C@H](OC(=O)C12CCC(C)(C(=O)O1)C2(C)C)[C@@H]3OC(=O)C12CCC(C)(C(=O)O1)C2(C)C` (stereo in doubt; 19): the pIC50 in [1] is < 3.80.

Regarding `Cc1cc(=O)oc2c3c(ccc12)OC(C)(C)[C@H](OS(=O)(=O)CC12CCC(CC1=O)C2(C)C)[C@@H]3O` (stereo in doubt; 22), the pIC50 in data set [1] was 4.38.

`Cc1cc(=O)oc2c3c(ccc12)OC(C)(C)[C@H](OS(=O)(=O)CC12CCC(CC1=O)C2(C)C)[C@@H]3O` (stereo in doubt; 23) showed a pIC50 in [1] (Human immunodeficiency virus 1) of 4.35. Moreover, the EC50 entry in the data set on H9 is “Not Active”. In addition, the Therapeutic index result in [8] is reported as “Not Active”.

`Cc1cn([C@H]2C[C@H](N=[N+]=[N-])[C@@H](CO)O2)c(=O)[nH]c1=O` [ZIDOVUDINE] gave a pEC50 in data set [3] of 5.35. Besides, in the data set on CEM-SS [5], the pEC50 was 8.42 and the pIC50 is < 6.00.
